Measurements reported in ChEMBL document CHEMBL3734718, “Development of new highly potent imidazo[1,2-b]pyridazines targeting Toxoplasma gondii calcium-dependent protein kinase 1” (Eur J Med Chem, 2015).

Experiments:
[1] = system: Toxoplasma gondii; assay: Antiparasitic activity against Toxoplasma gondii RH tachyzoite expressing beta-galactosidase assessed as inhibition of tachyzoite invasion into human foreskin fibroblast host cells after 96 hrs by colorimetric microtitre assay; assay type: functional, organism-based
Outline: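 Invasion of HFF host cells by a recombinant T. gondii strain carrying bacterial β-galactosidase was judged indirectly from parasite growth inhibition in a colorimetric microtiter format.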

[2] = Cytotoxicity against HFF assessed as cell proliferation after 96 hrs by alamar blue reduction assay; assay type: cell-based; settings: human, HFF cells
Outline: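 Non-specific toxicity to HFF host cells was measured by Alamar Blue reduction as a quantitative read-out of cell proliferation, with the CC50 derived.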

[3] = Inhibition of wild type recombinant Toxoplasma gondii CDPK1 using syntide-2 substrate after 30 mins by Kinase-Glo luminescent assay
[4] = target: Cyclin-dependent kinase 5/CDK5 activator 1 (Homo sapiens, UniProt Q00535); assay: Inhibition of human recombinant CDK5/P25 expressed in Escherichia coli using histone H1 substrate after 30 mins by scintillation and luminescence counting method in presence of [gamma-33P]ATP
Chain of Cyclin-dependent kinase 5/CDK5 activator 1 (Q00535 whole entry): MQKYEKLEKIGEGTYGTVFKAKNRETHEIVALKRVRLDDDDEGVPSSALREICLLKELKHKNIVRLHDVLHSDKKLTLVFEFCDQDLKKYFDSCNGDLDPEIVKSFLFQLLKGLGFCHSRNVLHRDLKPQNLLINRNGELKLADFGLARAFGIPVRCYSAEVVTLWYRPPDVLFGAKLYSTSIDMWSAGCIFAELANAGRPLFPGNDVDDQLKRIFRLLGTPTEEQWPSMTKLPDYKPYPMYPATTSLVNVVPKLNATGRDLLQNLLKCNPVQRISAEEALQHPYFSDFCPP
Chain of Cyclin-dependent kinase 5/CDK5 activator 1 (Q15078 whole entry, further chain): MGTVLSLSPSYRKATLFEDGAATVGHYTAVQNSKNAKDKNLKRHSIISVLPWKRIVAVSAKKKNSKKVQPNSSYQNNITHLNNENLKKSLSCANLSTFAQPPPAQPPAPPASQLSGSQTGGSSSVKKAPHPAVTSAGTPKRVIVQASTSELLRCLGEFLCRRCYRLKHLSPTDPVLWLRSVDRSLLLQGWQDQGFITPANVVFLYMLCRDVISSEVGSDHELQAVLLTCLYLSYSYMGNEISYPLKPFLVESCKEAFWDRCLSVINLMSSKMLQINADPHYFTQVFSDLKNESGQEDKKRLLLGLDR

[5] = target: Receptor-interacting serine/threonine-protein kinase 3 (Homo sapiens, UniProt Q9Y572); assay: Inhibition of full length human GST-tagged RIPK3 expressed in Spodoptera frugiperda Sf9 cells after 30 mins by scintillation and luminescence counting method in the presence of [gamma-33P]ATP
Chain of Receptor-interacting serine/threonine-protein kinase 3 (Q9Y572 whole entry): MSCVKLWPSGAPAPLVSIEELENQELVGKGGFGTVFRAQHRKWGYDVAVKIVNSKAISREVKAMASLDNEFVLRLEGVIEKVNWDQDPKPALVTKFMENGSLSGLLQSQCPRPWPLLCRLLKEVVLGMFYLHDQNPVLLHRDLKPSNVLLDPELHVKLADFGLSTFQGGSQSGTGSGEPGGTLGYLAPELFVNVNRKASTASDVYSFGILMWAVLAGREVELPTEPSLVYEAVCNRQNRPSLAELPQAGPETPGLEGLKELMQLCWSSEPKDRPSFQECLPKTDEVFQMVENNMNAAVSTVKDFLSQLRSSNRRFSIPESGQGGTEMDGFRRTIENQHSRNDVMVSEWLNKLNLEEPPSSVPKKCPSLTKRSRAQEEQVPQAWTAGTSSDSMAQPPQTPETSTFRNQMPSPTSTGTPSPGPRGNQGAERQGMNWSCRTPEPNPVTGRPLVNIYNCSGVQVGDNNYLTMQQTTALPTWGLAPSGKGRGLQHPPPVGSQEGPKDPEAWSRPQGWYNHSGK

[6] = Inhibition of porcine brain CK1-delta/epsilon using CKS peptide substrate after 30 mins by scintillation and luminescence counting method in presence of [gamma-33P]ATP; design: species or system Sus scrofa
[7] = target: Glycogen synthase kinase-3 (Sus scrofa, UniProt B2LUN4+I6LNT8); assay: Inhibition of porcine brain GSK-3 alpha/beta using GS-1 substrate after 30 mins by scintillation and luminescence counting method in the presence of [gamma-33P]ATP
[8] = target: T1, Serine/threonine-protein kinase haspin (Homo sapiens, UniProt Q8TF76); assay: Inhibition of human recombinant haspin kinase domain expressed in Escherichia coli BL21-KRX using histone H3 (1 to 21) peptide substrate after 30 mins by scintillation and luminescence counting method in the presence of [gamma-33P]ATP
T1 sequence (Q8TF76 whole entry): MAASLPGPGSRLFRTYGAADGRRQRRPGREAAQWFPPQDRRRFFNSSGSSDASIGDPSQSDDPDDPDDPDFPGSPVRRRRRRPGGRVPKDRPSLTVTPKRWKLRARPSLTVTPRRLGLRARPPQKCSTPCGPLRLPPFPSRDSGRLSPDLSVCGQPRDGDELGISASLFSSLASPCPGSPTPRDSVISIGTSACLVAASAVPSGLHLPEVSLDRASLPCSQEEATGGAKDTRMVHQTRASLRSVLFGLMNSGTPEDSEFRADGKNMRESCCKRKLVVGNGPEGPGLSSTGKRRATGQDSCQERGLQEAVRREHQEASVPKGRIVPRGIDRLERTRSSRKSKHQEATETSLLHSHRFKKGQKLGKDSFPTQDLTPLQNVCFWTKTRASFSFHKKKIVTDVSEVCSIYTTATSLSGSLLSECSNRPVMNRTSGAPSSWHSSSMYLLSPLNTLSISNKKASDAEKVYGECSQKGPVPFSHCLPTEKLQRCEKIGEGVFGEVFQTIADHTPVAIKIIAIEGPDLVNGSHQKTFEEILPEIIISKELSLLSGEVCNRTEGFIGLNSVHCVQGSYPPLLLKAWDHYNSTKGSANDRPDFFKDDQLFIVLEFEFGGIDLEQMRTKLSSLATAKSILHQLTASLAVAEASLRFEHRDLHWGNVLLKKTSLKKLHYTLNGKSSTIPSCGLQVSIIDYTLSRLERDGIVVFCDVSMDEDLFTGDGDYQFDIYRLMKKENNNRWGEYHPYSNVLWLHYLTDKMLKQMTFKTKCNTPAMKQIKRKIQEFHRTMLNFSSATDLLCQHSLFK

[9] = Selectivity ratio of IC50 for human recombinant haspin kinase domain expressed in Escherichia coli BL21-KRX to IC50 for wild type recombinant Toxoplasma gondii CDPK1; assay type: cell-free
[10] = Selectivity ratio of IC50 for porcine brain GSK-3 alpha/beta to IC50 for wild type recombinant Toxoplasma gondii CDPK1
[11] = Selectivity ratio of IC50 for human recombinant CDK5/P25 expressed in Escherichia coli to IC50 for wild type recombinant Toxoplasma gondii CDPK1; assay type: cell-free
[12] = Selectivity ratio of IC50 for porcine brain CK1-delta/epsilon to IC50 for wild type recombinant Toxoplasma gondii CDPK1
[13] = Selectivity ratio of IC50 for full length human GST-tagged RIPK3 expressed in Spodoptera frugiperda Sf9 cells to IC50 for wild type recombinant Toxoplasma gondii CDPK1
[14] = Lipophilicity, log P of the compound; assay type: physicochemical; settings: octanol/water

Row | IC50 [4] | IC50 [5] | IC50 [6] | IC50 [7] | IC50 [8] | logP [14] | Compound | EC50 [1] | CC50 at 96 h [2] | IC50 [3] | Ratio IC50 [9] | Ratio IC50 [10] | Ratio IC50 [11] | Ratio IC50 [12] | Ratio IC50 [13]
1 | – | – | – | – | – | – | CCc1nc(N)nc(N)c1-c1ccc(Cl)cc1 [PYRIMETHAMINE] | 0.34 µM | > 50 µM | – | – | – | – | – | –
2 | > 10 µM | ≥ 10 µM | 0.4 µM | 8.8 µM | > 10 µM | – | COc1cccc(-c2nc3ccc(N4CCN(C)CC4)nn3c2-c2ccncc2)c1 | 0.05 µM | 38 µM | 0.009 µM | – | – | – | – | –
3 | > 10 µM | 0.45 µM | > 10 µM | > 10 µM | > 10 µM | – | CN1CCN(c2ccc3nc(-c4cccc(-c5ccccc5)c4)c(-c4ccncc4)n3n2)CC1 | 1 µM | 10.9 µM | 0.44 µM | – | – | – | – | –
4 | > 10 µM | > 10 µM | ≥ 10 µM | 2.2 µM | > 10 µM | – | CN1CCN(c2ccc3nc(-c4cccc5c4OCO5)c(-c4ccccc4)n3n2)CC1 | 1.9 µM | 21.9 µM | 5.4 µM | – | – | – | – | –
5 | > 10 µM | > 10 µM | 0.95 µM | > 10 µM | > 10 µM | – | CN1CCN(c2ccc3nc(-c4ccc5ncsc5c4)c(-c4ccncc4)n3n2)CC1 | 1.66 µM | 17.5 µM | 0.4 µM | – | – | – | – | –
6 | – | – | – | – | – | – | CC1CN(c2ccc3nc(-c4cccc5c4OCO5)c(-c4ccncc4)n3n2)CC(C)N1C (configuration not stated) | 0.63 µM | > 50 µM | 0.63 µM | – | – | – | – | –
7 | > 10 µM | > 10 µM | > 10 µM | > 10 µM | > 10 µM | – | CN1CCN(c2ccc3nc(-c4cccc5c4OCO5)c(-c4cccnc4)n3n2)CC1 | > 5 µM | 35.9 µM | 6.5 µM | – | – | – | – | –
8 | > 10 µM | 1.2 µM | > 10 µM | > 10 µM | > 10 µM | – | COc1ccc2c(-c3nc4ccc(N5CCN(C)CC5)nn4c3-c3ccncc3)cccc2c1 | 2.21 µM | 20.9 µM | 0.5 µM | – | – | – | – | –
9 | > 10 µM | 2.5 µM | 0.37 µM | 5.4 µM | > 10 µM | – | CN1CCN(c2ccc3nc(-c4cccc5c4OCO5)c(-c4ccncc4)n3n2)CC1 | 0.1 µM | 42.5 µM | 0.014 µM | > 380 | > 380 | > 380 | 25 | > 100
10 | > 10 µM | 7.6 µM | 0.15 µM | > 10 µM | > 10 µM | – | CN1CCN(c2ccc3nc(-c4ccc5c(c4)OCO5)c(-c4ccncc4)n3n2)CC1 | 0.63 µM | 17.5 µM | 0.15 µM | – | – | – | – | –
11 | > 10 µM | > 10 µM | 2 µM | > 10 µM | > 10 µM | – | CN1CCN(c2ccc3nc(-c4cccc5c4OCCO5)c(-c4ccncc4)n3n2)CC1 | 0.94 µM | > 50 µM | 1.23 µM | – | – | – | – | –
12 | > 10 µM | 0.88 µM | 0.51 µM | > 10 µM | > 10 µM | – | CN1CCN(c2ccc3nc(-c4cccc5ccccc45)c(-c4ccncc4)n3n2)CC1 | 0.07 µM | 21.3 µM | 0.008 µM | > 1000 | > 1000 | > 1000 | 25 | > 100
13 | > 10 µM | > 10 µM | > 10 µM | > 10 µM | > 10 µM | – | CN1CCN(c2ccc3nc(-c4ccc(-c5ccccc5)cc4)c(-c4ccncc4)n3n2)CC1 | > 5 µM | 13.7 µM | 3.43 µM | – | – | – | – | –
14 | > 10 µM | 0.27 µM | 3.1 µM | 10 µM | > 10 µM | 5 | CN1CCN(c2ccc3nc(-c4cccc(-c5cccs5)c4)c(-c4ccncc4)n3n2)CC1 | 1.42 µM | 6.7 µM | 0.37 µM | – | – | – | – | –
15 | > 10 µM | > 10 µM | > 10 µM | > 10 µM | > 10 µM | 5 | CN1CCN(c2ccc3nc(-c4ccc(-c5ccccc5)s4)c(-c4ccncc4)n3n2)CC1 | 3.07 µM | 6.8 µM | 3.58 µM | – | – | – | – | –
16 | > 10 µM | 5.5 µM | 2.4 µM | 3.5 µM | > 10 µM | 5 | c1cc2c(c(-c3nc4cccnn4c3-c3ccncc3)c1)OCO2 | 1.28 µM | 8.2 µM | 0.22 µM | – | – | – | – | –
17 | > 10 µM | 0.3 µM | ≥ 10 µM | 7.6 µM | > 10 µM | 5 | CN1CCN(c2ccc3nc(-c4cccc(-c5ccsc5)c4)c(-c4ccncc4)n3n2)CC1 | 0.61 µM | 6.3 µM | 0.5 µM | – | – | – | – | –
18 | > 10 µM | 1.7 µM | > 10 µM | > 10 µM | > 10 µM | 5 | CCOc1ccc2c(-c3nc4ccc(N5CCN(C)CC5)nn4c3-c3ccncc3)cccc2c1 | 1.71 µM | 7.6 µM | 0.91 µM | – | – | – | – | –
19 | > 10 µM | > 10 µM | > 10 µM | > 10 µM | > 10 µM | – | CN1CCN(c2ccc3nc(-c4ccc(C(=O)N5CCOCC5)cc4)c(-c4ccncc4)n3n2)CC1 | > 5 µM | 14.1 µM | > 5 µM | – | – | – | – | –
20 | > 10 µM | > 10 µM | > 10 µM | > 10 µM | > 10 µM | – | CN1CCN(c2ccc3nc(-c4cccc5c4OCO5)c(-c4ccncc4)n3c2)CC1 | > 5 µM | > 50 µM | 0.85 µM | – | – | – | – | –
21 | > 10 µM | > 10 µM | ≥ 10 µM | > 10 µM | > 10 µM | < 3 | CN1CCN(c2ccc3nc(-c4ccc5c(c4)OCCO5)c(-c4ccncc4)n3n2)CC1 | 0.49 µM | 7.6 µM | 0.11 µM | – | – | – | – | –
22 | > 10 µM | > 10 µM | > 10 µM | > 10 µM | 3.9 µM | < 3 | CN1CCN(c2ccc3nc(-c4cccc(C(=O)N5CCOCC5)c4)c(-c4ccncc4)n3n2)CC1 | > 5 µM | 6.4 µM | 3.05 µM | – | – | – | – | –
